Test results reported in ChEMBL document CHEMBL3526048, “In vitro metabolism of rivoglitazone, a novel peroxisome proliferator-activated receptor γ agonist, in rat, monkey, and human liver microsomes and freshly isolated hepatocytes” (Drug Metab Dispos, 2011).

Assays:
[1] = target: T1, UDP-glucuronosyltransferase 2B15 (Homo sapiens, UniProt P54855); assay: (§1) Activity of human UGT2B15 expressed in microsomes isolated from baculovirus infected insect cell assessed as enzyme-mediated 2-mercapto-3-(4-((6-methoxy-1-methyl-1H-benzo[d]imidazol-2-yl)methoxy)phenyl)propanoic acid formation at 20 uM after 4 hrs by radio-HPLC/LC-MS/MS analysis in presence of UDPGA; type: ADME
T1 sequence (P54855 whole entry): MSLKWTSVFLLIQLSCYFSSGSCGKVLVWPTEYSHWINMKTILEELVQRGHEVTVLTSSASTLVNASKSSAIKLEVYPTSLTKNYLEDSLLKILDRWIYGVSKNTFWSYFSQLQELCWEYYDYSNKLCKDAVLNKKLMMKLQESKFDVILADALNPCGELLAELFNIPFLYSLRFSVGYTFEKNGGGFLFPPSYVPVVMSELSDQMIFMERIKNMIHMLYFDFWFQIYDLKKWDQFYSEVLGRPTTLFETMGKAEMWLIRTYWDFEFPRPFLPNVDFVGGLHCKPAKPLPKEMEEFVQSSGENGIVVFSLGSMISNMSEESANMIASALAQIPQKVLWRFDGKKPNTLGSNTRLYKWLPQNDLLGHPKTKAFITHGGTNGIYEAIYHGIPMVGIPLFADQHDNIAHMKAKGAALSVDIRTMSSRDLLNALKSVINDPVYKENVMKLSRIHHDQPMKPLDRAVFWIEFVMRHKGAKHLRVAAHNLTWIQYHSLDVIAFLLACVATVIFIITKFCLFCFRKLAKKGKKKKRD

[2] = target: T2, UDP-glucuronosyltransferase 2B7 (Homo sapiens, UniProt P16662); assay: Activity of human UGT2B7 expressed in microsomes isolated from baculovirus infected insect cell assessed as enzyme-mediated 3-(4-((6-methoxy-1-methyl-1H-benzo[d]imidazol-2-yl)methoxy)phenyl)-2-(methylsulfonyl)propanamide formation at 20 uM after 4 hrs by radio-HPLC/LC-MS/MS analysis in presence of NADPH-generating system/SAM; type: ADME
T2 sequence (P16662 whole entry): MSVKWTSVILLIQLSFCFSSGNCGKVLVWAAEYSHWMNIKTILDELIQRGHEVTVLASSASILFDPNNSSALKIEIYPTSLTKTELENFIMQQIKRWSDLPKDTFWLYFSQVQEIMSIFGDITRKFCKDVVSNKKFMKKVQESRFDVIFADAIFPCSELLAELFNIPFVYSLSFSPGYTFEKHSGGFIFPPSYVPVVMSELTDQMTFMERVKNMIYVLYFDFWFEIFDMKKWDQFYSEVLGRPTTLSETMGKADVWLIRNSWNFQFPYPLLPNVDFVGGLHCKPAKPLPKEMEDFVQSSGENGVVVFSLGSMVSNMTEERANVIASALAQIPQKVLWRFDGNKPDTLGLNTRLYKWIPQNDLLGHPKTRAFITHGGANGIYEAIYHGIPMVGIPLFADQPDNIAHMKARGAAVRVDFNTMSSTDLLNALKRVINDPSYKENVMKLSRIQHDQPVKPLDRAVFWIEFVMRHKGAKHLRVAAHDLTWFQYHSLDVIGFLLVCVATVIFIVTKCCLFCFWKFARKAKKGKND

[3] = target: Cytochrome P450 2D6 (Homo sapiens, UniProt P10635); assay: as §1, with “human CYP2D6” for “human UGT2B15”, “after 2” for “after 4”, “of NADPH-generating system” for “of UDPGA”; type: ADME
Procedure, shortened: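 Baculovirus-insect-cell microsomes expressing the human CYP (1 mg/ml protein) were incubated with [14C]rivoglitazone (20 μM) in 50 mM potassium phosphate (pH 7.4) or 100 mM Tris-HCl (pH 7.5) with an NADPH-generating system (2 mM NADP+, 20 mM glucose 6-phosphate, 2 units/ml G6PDH, 10 mM MgCl2) for 2 h at 37°C. Insect-cell control supersomes served as the control. Reactions were stopped with acetonitrile, and the concentrated supernatants were analysed by radio-HPLC, LC-MS and LC-MS/MS.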

[4] = target: Cytochrome P450 2C19 (Homo sapiens, UniProt P33261); assay: Activity of human CYP2C19 expressed in microsomes isolated from baculovirus infected insect cell assessed as enzyme-mediated (2S,3S,4S,5R,6R)-3,4,5-trihydroxy-6-(5-(4-((6-methoxy-1-methyl-1H-benzo[d]imidazol-2-yl)methoxy)benzyl)-2,4-dioxothiazolidin-3-yl)tetrahydro-2H-pyran-2-carboxylic acid formation at 20 uM after 2 hrs by radio-HPLC/LC-MS/MS analysis in presence of UDPGA and UDPGA/SAM; type: ADME
[5] = target: T3, UDP-glucuronosyltransferase 1A3 (Homo sapiens, UniProt P35503); assay: Activity of human UGT1A3 expressed in microsomes isolated from baculovirus infected insect cell assessed as enzyme-mediated 3-(4-((6-methoxy-1-methyl-1H-benzo[d]imidazol-2-yl)methoxy)phenyl)-2-(methylthio)propanoic acid formation at 20 uM after 4 hrs by radio-HPLC/LC-MS/MS analysis in presence of NADPH-generating system/SAM and UDPGA/SAM in presence of UDPGA and UDPGA/SAM; type: ADME
T3 sequence (P35503 whole entry): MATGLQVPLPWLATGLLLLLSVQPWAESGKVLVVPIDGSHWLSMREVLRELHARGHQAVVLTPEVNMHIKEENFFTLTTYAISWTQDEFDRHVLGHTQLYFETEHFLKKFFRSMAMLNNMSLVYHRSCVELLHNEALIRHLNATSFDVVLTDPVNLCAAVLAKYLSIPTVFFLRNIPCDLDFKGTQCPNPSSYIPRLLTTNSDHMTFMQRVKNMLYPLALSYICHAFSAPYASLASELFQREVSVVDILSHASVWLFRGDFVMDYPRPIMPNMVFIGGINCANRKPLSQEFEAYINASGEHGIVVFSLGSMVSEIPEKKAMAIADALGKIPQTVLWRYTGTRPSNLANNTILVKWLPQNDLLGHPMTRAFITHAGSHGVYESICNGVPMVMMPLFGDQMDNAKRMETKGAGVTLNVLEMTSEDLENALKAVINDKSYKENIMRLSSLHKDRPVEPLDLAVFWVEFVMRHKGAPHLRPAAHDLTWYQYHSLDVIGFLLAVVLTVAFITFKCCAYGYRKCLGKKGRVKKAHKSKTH

[6] = Drug metabolism in monkey hepatocytes assessed as formation of 5-(4-((6-methoxy-1H-benzo[d]imidazol-2-yl)methoxy)benzyl)thiazolidine-2,4-dione at 30 uM after 3 hrs by radio-HPLC/LC-MS/MS analysis in presence of NADPH-generating system and NADPH-generating system/SAM; settings: cynomolgus monkey
[7] = Drug metabolism in monkey hepatocytes assessed as formation of (2S,3S,4S,5R,6R)-3,4,5-trihydroxy-6-(5-(4-((6-methoxy-1-methyl-1H-benzo[d]imidazol-2-yl)methoxy)benzyl)-2,4-dioxothiazolidin-3-yl)tetrahydro-2H-pyran-2-carboxylic acid at 30 uM after 3 hrs by radio-HPLC/LC-MS/MS analysis in presence of UDPGA and UDPGA/SAM; settings: cynomolgus monkey

Chain of Cytochrome P450 2D6 (P10635 whole entry): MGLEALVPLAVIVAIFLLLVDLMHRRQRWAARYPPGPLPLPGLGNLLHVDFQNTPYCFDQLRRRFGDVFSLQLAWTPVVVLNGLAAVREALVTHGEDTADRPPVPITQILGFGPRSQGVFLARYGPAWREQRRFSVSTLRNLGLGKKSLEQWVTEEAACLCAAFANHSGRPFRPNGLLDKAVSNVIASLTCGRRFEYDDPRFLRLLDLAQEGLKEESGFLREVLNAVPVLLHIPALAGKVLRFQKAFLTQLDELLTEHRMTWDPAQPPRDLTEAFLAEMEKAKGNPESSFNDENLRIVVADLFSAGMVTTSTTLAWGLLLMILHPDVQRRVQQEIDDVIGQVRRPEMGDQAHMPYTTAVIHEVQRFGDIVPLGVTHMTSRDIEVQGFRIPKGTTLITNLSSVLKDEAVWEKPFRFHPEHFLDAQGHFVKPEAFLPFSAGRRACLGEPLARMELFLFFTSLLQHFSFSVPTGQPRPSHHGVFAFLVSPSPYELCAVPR
Chain of Cytochrome P450 2C19 (P33261 whole entry): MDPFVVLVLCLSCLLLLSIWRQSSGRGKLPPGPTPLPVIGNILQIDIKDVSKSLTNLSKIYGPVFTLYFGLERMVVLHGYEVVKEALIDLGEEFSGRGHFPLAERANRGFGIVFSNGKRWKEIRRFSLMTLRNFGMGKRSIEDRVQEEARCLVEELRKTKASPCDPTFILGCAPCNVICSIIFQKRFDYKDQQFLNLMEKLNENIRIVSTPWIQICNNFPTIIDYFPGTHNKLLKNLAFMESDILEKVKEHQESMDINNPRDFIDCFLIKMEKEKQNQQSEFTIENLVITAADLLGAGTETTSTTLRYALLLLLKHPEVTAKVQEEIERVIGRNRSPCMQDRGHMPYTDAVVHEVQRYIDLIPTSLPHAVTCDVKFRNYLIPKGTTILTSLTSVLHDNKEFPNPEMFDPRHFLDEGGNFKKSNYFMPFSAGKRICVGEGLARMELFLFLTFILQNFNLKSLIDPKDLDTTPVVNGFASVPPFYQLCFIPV

Drug metabolism [1]: metabolite_not_detected
Drug metabolism [2]: metabolite_not_detected
Drug metabolism [3]: metabolite_detected
Drug metabolism [4]: metabolite_not_detected
Drug metabolism [5]: metabolite_not_detected
Drug metabolism [6]: metabolite_not_detected
Drug metabolism [7]: metabolite_detected
Compound: COc1ccc2nc(COc3ccc(C[14CH]4SC(=O)NC4=O)cc3)n(C)c2c1.Cl (racemic)
